Data set [1] in a line: Inhibition of human ATPsynthase.
Data set [2] in a line: Inhibition of Mycobacterium smegmatis ATPsynthase. On the set-up: species or system Mycolicibacterium smegmatis.
In data set [3] the test system is Mycobacterium tuberculosis. Briefly: Antimycobacterial activity against Mycobacterium tuberculosis H37Rv ATCC 27294 assessed as reduction in bacterial growth incubated for 10 days in under anaerobic condition by luminometric assay. It counts as functional. The note with it: H37Rv ATCC 27294, 240 h, time 10 day. Summed up: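 Growth inhibition of M.tb H37Rv under non-replicating conditions (LORA), reported as minimum inhibitory concentration in µg/mL; tested at the Institute for Tuberculosis Research, University of Illinois at Chicago.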

The nature of data set [4]: Metabolic stability in human liver microsomes assessed as intrinsic clearance. The format is ADME, Microsome. (Liver microsomes are a subcellular fraction often used to study metabolism.)
In data set [5] the test system is Mycobacterium tuberculosis. Description: Antimycobacterial activity against Mycobacterium tuberculosis H37Rv ATCC 27294 assessed as reduction in bacterial growth incubated for 4 days under aerobic condition by alamar blue based fluorescence assay. The format is functional. The note with it: H37Rv ATCC 27294, 96 h, time 4 day. Summed up: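 Replicating aerobic culture of M.tb H37Rv, MABA read-out; value is the minimum inhibitory concentration in µg/mL; assay run at the Institute for Tuberculosis Research, University of Illinois at Chicago.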
Background: Resazurin is reduced to fluorescent resorufin, in cell work by metabolically active cells.

A short description of data set [6]: Metabolic stability in mouse liver microsomes assessed as intrinsic clearance. The format is ADME, Microsome.
Data set [7] deals with Vero. Briefly: Cytotoxicity against African green monkey Vero cells assessed as reduction in cell viability incubated for 72 hrs by MTS-PMS assay. It counts as cell-based. As to conditions: Chlorocebus sabaeus. The method in brief:
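Mammalian cytotoxicity measured in Vero (green monkey kidney epithelial) cells; value reported as IC50 in µg/mL.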
A general note: Tetrazolium assays rely on reduction of a dye to a coloured formazan, in cell work by metabolically active cells.

For data set [8], the system named is ATP synthase (human vs Mycobacterium smegmatis). Briefly: Selectivity index, ratio of IC50 for human ATPsynthase to IC50 for Mycobacterium smegmatis ATPsynthase. The format is toxicity. As to conditions: read-out: Ratio IC50.

≈ marks a conversion by molar mass, not a printed value.

Regarding `Cc1ccc(N2CCN(C)CC2)c2c1CCN(C(=O)N1CCC(Oc3ccccc3C(F)(F)F)CC1)C2`, the IC50 in data set [1] was 48 µg/mL (≈ 92.9 µM); in data set [2] it was 6.2 µg/mL (≈ 12 µM).

Turning to `Cc1cc(Cl)ccc1-c1ccc(CN2CCc3c(C)ccc(N4CCN(C)CC4)c3C2)nc1`, the values for the MIC90 in data set [3] and in data set [5] were 5.2 µg/mL (≈ 11.3 µM) and 0.79 µg/mL (≈ 1.71 µM), respectively. Also, the CLH in data set [4] stood at 5.52 mL/h/kg; in data set [6], 14.3 mL/h/kg. For the same compound, the concentration for half-maximal inhibition (IC50) in data set [7] is 14 µg/mL (≈ 30.4 µM).

`Cc1cc(Cl)ccc1-c1ccc(N2CCc3c(C)ccc(N4CCN(C)CC4)c3C2)nc1`: the MIC90 was 2.4 µg/mL (≈ 5.37 µM) in data set [3] and 1.9 µg/mL (≈ 4.25 µM) in data set [5]. For the same compound, the CLH is 1.32 mL/h/kg in data set [4] and 2.1 mL/h/kg in data set [6]. In addition, the IC50 was 23 µg/mL (≈ 51.5 µM) in data set [1], 5.5 µg/mL (≈ 12.3 µM) in data set [2] and 22 µg/mL (≈ 49.2 µM) in data set [7].

On to `Cc1ccc(N2CCN(C)CC2)c2c1CCN(C(=O)Nc1ccc(-c3cc(C(F)(F)F)cc(C(F)(F)F)c3)cn1)C2`, for which the half-inhibitory concentration (IC50) in data set [1] was determined as 13 µg/mL (≈ 22.5 µM); in data set [2], 14 µg/mL (≈ 24.2 µM).

On to `COc1ccc(N2CCN(C)CC2)c2c1CCN(c1ccc(-c3cc(C(F)(F)F)cc(C(F)(F)F)c3)cn1)C2`, for which the MIC90 in data set [3] worked out at 12 µg/mL (≈ 21.8 µM); in data set [5], 7.9 µg/mL (≈ 14.3 µM). The 50% inhibitory concentration (IC50) in data set [7] amounted to 19 µg/mL (≈ 34.5 µM).

On to `CCc1ccc(N2CCN(C)CC2)c2c1CCN(C(=O)Nc1ccc(-c3ccc(C(F)(F)F)cc3)cn1)C2`, for which the CLH was found to be 6.42 mL/h/kg in data set [4] and 48.6 mL/h/kg in data set [6]. In addition, the IC50 in data set [1] turned out to be 7.2 µg/mL (≈ 13.8 µM); in data set [2], 2.2 µg/mL (≈ 4.2 µM).

With `Cc1cc(Cl)ccc1-c1ccc(NC(=O)N2CCc3c(F)ccc(N4CCN(C)CC4)c3C2)nc1`, the CLH was determined as 3 mL/h/kg in data set [4] and 3.9 mL/h/kg in data set [6]. Also, the IC50 in data set [1] turned out to be 17 µg/mL (≈ 34.4 µM); in data set [2], 1.8 µg/mL (≈ 3.64 µM).

For the compound `CN1CCN(c2cccc3c2CN(Cc2ccc(-c4ccc(Cl)cc4)cn2)CC3)CC1`, the results for the CLH in data set [4] and in data set [6] were 7.26 mL/h/kg and 14.3 mL/h/kg, respectively. For the same compound, the results for the half-inhibitory concentration (IC50) in data set [1] and in data set [2] were more than 500 µg/mL and 7.2 µg/mL (≈ 16.6 µM), respectively. The selectivity ratio in data set [8] was more than 70.

On to `Cc1ccc(N2CCN(C)CC2)c2c1CCN(c1ccc(-c3ccc(C(C)(C)C)cc3)cn1)C2`, for which the values for the MIC90 in data set [3] and in data set [5] were 3.4 µg/mL (≈ 7.48 µM) and 1.4 µg/mL (≈ 3.08 µM), respectively. The CLH in data set [4] is 2.46 mL/h/kg; in data set [6], 3.36 mL/h/kg. Besides, the IC50 in data set [7] is 18 µg/mL (≈ 39.6 µM).

As for `COc1ccc(N2CCN(C)CC2)c2c1CCN(C(=O)Nc1ccc(-c3ccc(Cl)cc3Cl)cn1)C2`, the figures for the CLH in data set [4] and in data set [6] were 2.88 mL/h/kg and 35 mL/h/kg, respectively. In addition, the concentration for half-maximal inhibition (IC50) in data set [1] was 27 µg/mL (≈ 51.3 µM); in data set [2] it was 3 µg/mL (≈ 5.7 µM).

With `CN1CCN(c2cccc3c2CN(C(=O)Nc2ccc(-c4ccc(OC(F)(F)F)cc4)cn2)CC3)CC1`, the figures for the IC50 in data set [1] and in data set [2] were more than 500 µg/mL and 6.2 µg/mL (≈ 12.1 µM), respectively. Besides, in data set [8], the selectivity ratio was more than 80.

Turning to `COc1ccc(N2CCN(C)CC2)c2c1CCN(Cc1ccc(-c3ccc(Cl)cc3C)cn1)C2`, the figures for the MIC90 in data set [3] and in data set [5] were 6.1 µg/mL (≈ 12.8 µM) and 1.8 µg/mL (≈ 3.77 µM), respectively. In data set [7], the half-inhibitory concentration (IC50) was determined as 12 µg/mL (≈ 25.2 µM).

Take `COc1ccc(N2CCN(C)CC2)c2c1CCN(C(=O)Nc1ccc(-c3ccc(Cl)cc3C)cn1)C2`: the concentration for half-maximal inhibition (IC50) in data set [1] was determined as 20 µg/mL (≈ 39.5 µM); in data set [2], 6.3 µg/mL (≈ 12.4 µM).

Consider `Cc1ccc(N2CCN(C)CC2)c2c1CCN(C(=O)N1CCC(Oc3ccc(OC(F)(F)F)cc3)CC1)C2`, for which the CLH in data set [4] worked out at 2.88 mL/h/kg; in data set [6] it was 2.4 mL/h/kg.

Compound `COc1nc2ccc(Br)cc2cc1[C@@H](c1ccccc1)[C@@](O)(CCN(C)C)c1cccc2ccccc12` [BEDAQUILINE] registered a half-maximal inhibitory concentration (IC50) in data set [1] of more than 1000 µg/mL.

The term IC50 denotes the midpoint of a concentration-inhibition curve. For orientation: MIC90 means an inhibitory concentration at the 90% level, which refers to growth in some studies and to a panel of isolates in others.

Values taken from ChEMBL document CHEMBL4699546, “Synthesis and structure-activity relationships for tetrahydroisoquinoline-based inhibitors of Mycobacterium tuberculosis” (Bioorg Med Chem, 2020).
